Assay type in all cases: cell-based
In test [1] the target is T1, 11-beta-hydroxysteroid dehydrogenase 1 (Homo sapiens, UniProt P28845). Briefly: Inhibition of human 11beta-HSD1 expressed in HEK293 cells assessed as conversion of [3H]cortisone into [3H]cortisol at 1 uM by scintillation proximity assay. For orientation: In a scintillation proximity assay essentially only radioactivity close to the scintillant gives light.
Target sequence in this assay (P28845 whole entry, looked up): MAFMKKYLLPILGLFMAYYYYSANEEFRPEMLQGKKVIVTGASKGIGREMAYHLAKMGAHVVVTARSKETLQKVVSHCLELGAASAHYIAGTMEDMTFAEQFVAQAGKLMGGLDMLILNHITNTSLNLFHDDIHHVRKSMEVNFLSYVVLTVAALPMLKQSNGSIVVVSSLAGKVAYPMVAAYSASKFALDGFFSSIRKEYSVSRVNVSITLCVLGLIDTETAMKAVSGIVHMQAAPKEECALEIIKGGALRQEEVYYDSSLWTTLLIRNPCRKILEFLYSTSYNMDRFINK
The target of test [2] is T2, 11-beta-hydroxysteroid dehydrogenase type 2 (Mus musculus) (UniProt P51661).
T2 sequence (whole entry): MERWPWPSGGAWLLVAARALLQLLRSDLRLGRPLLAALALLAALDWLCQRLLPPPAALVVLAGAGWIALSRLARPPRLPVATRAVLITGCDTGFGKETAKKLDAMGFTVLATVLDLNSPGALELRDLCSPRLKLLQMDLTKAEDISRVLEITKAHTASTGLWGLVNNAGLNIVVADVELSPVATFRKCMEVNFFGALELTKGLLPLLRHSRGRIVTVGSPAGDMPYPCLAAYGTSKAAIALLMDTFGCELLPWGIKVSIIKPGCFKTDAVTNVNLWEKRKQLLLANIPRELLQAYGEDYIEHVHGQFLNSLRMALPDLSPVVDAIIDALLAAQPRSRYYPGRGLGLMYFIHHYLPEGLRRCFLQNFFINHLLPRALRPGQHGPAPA
Briefly: Inhibition of mouse 11beta-HSD2 expressed in HEK293 cells assessed as conversion of [3H]cortisone into [3H]cortisol at 1 uM by scintillation proximity assay.

For test [3], the target named is 11-beta-hydroxysteroid dehydrogenase 1 (Mus musculus) (UniProt P50172). Briefly: Inhibition of mouse 11beta-HSD1 expressed in HEK293 cells assessed as conversion of [3H]cortisone into [3H]cortisol at 1 uM by scintillation proximity assay.
Sequence of 11-beta-hydroxysteroid dehydrogenase 1 (Mus musculus) (P50172 whole entry, looked up): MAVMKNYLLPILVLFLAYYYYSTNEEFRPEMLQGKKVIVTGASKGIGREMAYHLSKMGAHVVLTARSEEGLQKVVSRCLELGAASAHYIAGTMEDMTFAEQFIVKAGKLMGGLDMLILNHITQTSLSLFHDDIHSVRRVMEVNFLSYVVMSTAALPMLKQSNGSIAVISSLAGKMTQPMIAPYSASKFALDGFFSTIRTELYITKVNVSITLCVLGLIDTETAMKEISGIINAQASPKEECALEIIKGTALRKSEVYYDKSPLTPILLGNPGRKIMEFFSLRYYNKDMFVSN
Test [4] has as its target T3, 11-beta-hydroxysteroid dehydrogenase type 2 (Homo sapiens) (UniProt P80365).
T3 sequence (whole entry): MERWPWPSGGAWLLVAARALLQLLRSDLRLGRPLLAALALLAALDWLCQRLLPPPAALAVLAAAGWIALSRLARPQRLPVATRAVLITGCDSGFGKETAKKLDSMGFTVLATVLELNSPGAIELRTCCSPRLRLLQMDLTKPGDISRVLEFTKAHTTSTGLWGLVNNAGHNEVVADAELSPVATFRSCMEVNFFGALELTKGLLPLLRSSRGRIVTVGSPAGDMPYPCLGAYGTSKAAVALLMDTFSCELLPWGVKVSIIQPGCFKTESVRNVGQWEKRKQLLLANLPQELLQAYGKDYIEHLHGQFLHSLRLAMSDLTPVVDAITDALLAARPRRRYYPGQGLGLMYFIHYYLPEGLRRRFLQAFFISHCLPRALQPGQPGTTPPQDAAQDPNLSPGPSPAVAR
Description: Inhibition of human 11beta-HSD2 expressed in HEK293 cells assessed as conversion of [3H]cortisone into [3H]cortisol at 1 uM by scintillation proximity assay.

Test [5] deals with 11-beta-hydroxysteroid dehydrogenase 1 (Mus musculus, UniProt P50172). Briefly: Inhibition of mouse 11beta-HSD1 expressed in HEK293 cells assessed as conversion of [3H]cortisone into [3H]cortisol by scintillation proximity assay. The essentials: (§1)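 Full-length human or murine 11β-HSD1 cDNA was cloned into pcDNA3 and stably expressed in HEK-293 cells selected with 750 μg/mL G418. Microsomes from these cells were incubated with NADPH and [3H]cortisone. The [3H]cortisol formed was captured by a monoclonal antibody on protein A-coated SPA beads. Assays were run in duplicate and repeated twice; IC50 is given as the average. Glycyrrhizinic acid served as positive control.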
Sequence of 11-beta-hydroxysteroid dehydrogenase 1 (Mus musculus, UniProt P50172) (P50172 whole entry): as the sequence (P50172 whole entry, looked up) above

For test [6], the target named is T4, 11-beta-hydroxysteroid dehydrogenase type 2 (Homo sapiens, UniProt P80365).
T4 sequence (P80365 whole entry): T3 sequence (whole entry)
Briefly: Inhibition of human 11beta-HSD2 expressed in HEK293 cells assessed as conversion of [3H]cortisone into [3H]cortisol by scintillation proximity assay.

Test [7] has as its target T5, 11-beta-hydroxysteroid dehydrogenase type 2 (Mus musculus, UniProt P51661).
T5 sequence (P51661 whole entry): T2 sequence (whole entry)
Description: Inhibition of mouse 11beta-HSD2 expressed in HEK293 cells assessed as conversion of [3H]cortisone into [3H]cortisol by scintillation proximity assay.

Test [8] deals with T1, 11-beta-hydroxysteroid dehydrogenase 1. Description: Inhibition of human 11beta-HSD1 expressed in HEK293 cells assessed as conversion of [3H]cortisone into [3H]cortisol by scintillation proximity assay. The method, boiled down: as §1
Target sequence in this assay (P28845 whole entry): as the sequence (P28845 whole entry, looked up) above

These results are taken from ChEMBL document CHEMBL2034975, “Cycloartane and friedelane triterpenoids from the leaves of Caloncoba glauca and their evaluation for inhibition of 11β-hydroxysteroid dehydrogenases” (J Nat Prod, 2012).

The term inhibition denotes how much of the control response was suppressed. Regarding `C[C@@H]1CC[C@@H](C(C)(C)O)OC(=O)[C@@]23C[C@@H](O)[C@H]1[C@@]2(C)CC[C@@]12C[C@@]14CCC(=O)C(C)(C)[C@@H]4CC[C@H]23`, the inhibition in test [1], in test [2], in test [3] and in test [4] was less than 50% each time.

As a reminder, the IC50 is the concentration that gives 50% inhibition. Regarding `C=C(C)[C@@H](O)CC[C@@H](C)[C@H]1CC[C@@]2(C(=O)O)[C@@H]3CC[C@H]4C(C)(C)C(=O)CC[C@@]45C[C@@]35CC[C@]12C` (relative stereo) [CALONCOBIC ACID A], the IC50 in test [5] was 132 nM; in test [6], more than 100000 nM; in test [7], more than 100000 nM; in test [8] it was 105 nM.

Regarding `C=C1C[C@@H]2[C@@](C)(CC[C@]3(C)[C@H]4CC[C@@]5(C)[C@@H](CC[C@H](O)[C@@H]5C)[C@]4(C)CC[C@@]23C(=O)O)C[C@@H]1O`, the inhibition in test [1], in test [2], in test [3] and in test [4] was less than 50% each time.

For the compound `C=C1C[C@@H]2[C@@]3(C)CC[C@]4(C)[C@H]5CC[C@@]6(C)[C@@H](CC[C@H](O)[C@@H]6C)[C@]5(C)CC[C@@]24C(=O)O[C@H]3[C@H]1O` (relative stereo), the inhibition in test [1], in test [2], in test [3] and in test [4] was less than 50% each time.

For the compound `CC(=O)O[C@H]1CC[C@@H]2[C@](C)(CC[C@H]3[C@@]2(C)CC[C@@]2(C(=O)O)[C@@H]4CC(C)(C)CC[C@]4(C)CC[C@]32C)[C@H]1C`, the inhibition in test [1], in test [2], in test [3] and in test [4] was less than 50% in each case.

On to `CC1(C)[C@@H](O[C@H]2O[C@H](C(=O)O)[C@@H](O)[C@H](O)[C@H]2O[C@@H]2O[C@H](C(=O)O)[C@@H](O)[C@H](O)[C@H]2O)CC[C@]2(C)[C@H]3C(=O)C=C4[C@@H]5C[C@@](C)(C(=O)O)CC[C@]5(C)CC[C@@]4(C)[C@]3(C)CC[C@@H]12` [GLYCYRRHIZIN], for which the IC50 in test [5] was found to be 3 nM; in test [8], 6 nM.

For the compound `C[C@H](CC[C@@H](O)C(C)(C)O)[C@H]1CC[C@@]2(C(=O)O)[C@@H]3CC[C@H]4C(C)(C)[C@@H](O)CC[C@@]45C[C@@]35CC[C@]12C` (relative stereo) [CALONCOBIC ACID B], the IC50 in test [5] is 13 nM; in test [6], 400 nM; in test [7], more than 100000 nM; in test [8], 72 nM.

For `C[C@H](CC[C@H](O)C(C)(C)O)[C@H]1[C@@H](O)C[C@]23C(=O)O[C@@]4(CC[C@]12C)C[C@@H]1CCC(=O)C(C)(C)[C@@H]1CC[C@H]43`, the inhibition in test [1], in test [2], in test [3] and in test [4] was less than 50% each time.
